Assay results from different studies.
Each line is one published result; the experiments were not run side by side.
FGFR2: Fibroblast growth factor receptor 2 (FGFR2, Homo sapiens, UniProt P21802)
FGFR2 N549H: Fibroblast growth factor receptor 2 (FGFR2, Homo sapiens, UniProt P21802, N549H)

Cc1cnc(NC2CCOCC2)nc1-n1cnc(C(=O)NC(CN)c2cc(F)cc(Cl)c2)c1 (centres unmarked) — remaining activity (FGFR2; enzyme activity, inhibitor, radiometric; 1 µM): 100%
Cc1cc(NC(=O)c2cccc3cc(-c4cccc5[nH]nc(N)c45)ccc23)ccc1F — activity vs control (FGFR2 N549H; enzyme activity, inhibitor; 0.1 µM): 33%
Cc1noc([C@H]2C[C@@H](c3ccc(C(F)(F)F)cc3)CN(C(=O)N3CCS(=O)(=O)C3)C2)n1 — remaining binding (FGFR2; cell-free assay, competition with immobilised ligand; 1 µM): 85%
CCN(CC)c1ccc(C2=NNC(=O)CC2C)cc1[N+](=O)[O-] (centres unmarked) — remaining activity (FGFR2; enzyme activity, inhibitor; 10 µM): 115%
C[C@H](c1ccnc(Nc2nc3ccc(-c4cc(N(C)C)ncn4)cc3[nH]2)c1)N1CCN(C(=O)CC(F)(F)F)CC1 — remaining binding (FGFR2; cell-free assay, competition with immobilised ligand; 0.1 µM): 100%
CC(C)(C)c1nc(-c2cccc(NS(=O)(=O)c3c(F)cccc3F)c2F)c(-c2ccnc(N)n2)s1 — remaining activity (FGFR2; enzyme activity, inhibitor, radiometric; 1 µM): 92%
Cc1sc(C(=O)NC2COC2)cc1-n1cc(NC(=O)Nc2c(F)cccc2Cl)cn1 — remaining activity (FGFR2; enzyme activity, inhibitor; 10 µM): 105%
COc1cc(Cl)c(C(=O)N[C@@H](CN[C@H]2CC[C@@H](N)CC2)Cc2ccc(C#N)cc2)cc1-c1ccc(CN[C@H](C)c2ccc(C)cc2)o1 — remaining activity (FGFR2; enzyme activity, inhibitor; 1 µM): 102%
CCN(CC)CCNC(=O)c1c(C)[nH]c(/C=C2\C(=O)Nc3ccc(F)cc32)c1C — inhibition (FGFR2; enzyme activity, inhibitor; 0.3 µM): 36%
Cc1nc(C2CCN(C(=O)c3ccc(OC(F)(F)F)cc3N)CC2)c2ncc(N3CCN(C)CC3)cc2n1 — remaining binding (FGFR2; cell-free assay, competition with immobilised ligand; 1 µM): 100%
CN(C)C1CCN(CC#Cc2nn(C3CCCC3)c3nc(NCc4ccccc4)ncc23)C1 (centres unmarked) — inhibition (FGFR2; enzyme activity, inhibitor, FRET; 0.1 µM): 0%
Cc1ccc(Nc2nccc(N(C)c3ccc4c(C)n(C)nc4c3)n2)cc1S(N)(=O)=O — inhibition (FGFR2; enzyme activity, inhibitor; 10 µM): 99%
CCCOc1ccc(OC)c(F)c1C(=O)c1ccc(C(=O)N[C@@H]2CNC[C@H]2NC(=O)c2ccc3[nH]ncc3c2)cc1 — remaining activity (FGFR2 N549H; enzyme activity, inhibitor; 10 µM): 69%
Cc1ccc(C(=O)NCc2ccsc2)cc1C#Cc1cn(C(C)C)c2ncnc(N)c12 — activity vs control (FGFR2; enzyme activity, inhibitor; 1 µM): 55%
O=C(NCCCC1CCCCC1)c1ccc(CNC(=O)c2cnn(-c3ccccc3)c2C(F)(F)F)cc1 — remaining binding (FGFR2; cell-free assay, competition with immobilised ligand; 0.1 µM): 100%
O=C1NC(=O)c2cc(Nc3ccc(F)cc3)c(Nc3ccc(F)cc3)cc21 — remaining signal (FGFR2; cell-free assay; 0.5 µM): 102%
CNCc1ccccc1-c1csc([C@H](C)Nc2nc(C)nc3cc(OC)c(OC)cc23)c1 — remaining binding (FGFR2; cell-free assay, competition with immobilised ligand; 1 µM): 94%
O=C1Nc2ccc(Cl)cc2C1=Cc1cc(Cl)c(O)c(Cl)c1 — remaining signal (FGFR2; cell-free assay; 0.5 µM): 92%
COc1cc(-c2cn(C3CCc4c(F)cccc4N(CC(F)(F)F)C3=O)nn2)ccc1-n1cnc(C)c1 (centres unmarked) — remaining binding (FGFR2; cell-free assay, competition with immobilised ligand; 1 µM): 100%
Cc1ccc(NC(=O)c2ccc(C)c(C(F)(F)F)c2)cc1C#Cc1nn(C2CCC(O)CC2)c2ncnc(N)c12 (centres unmarked) — remaining signal (FGFR2 N549H; cell-free assay; 10 µM): -1%
CS(=O)(=O)CCNCc1ccc(-c2ccc3ncnc(Nc4ccc(OCc5cccc(F)c5)c(Cl)c4)c3c2)o1 — remaining signal (FGFR2; cell-free assay; 0.5 µM): 96.4%
CNC(=O)c1cc(Oc2ccc(NC(=O)Nc3ccc(Cl)c(C(F)(F)F)c3)cc2)ccn1 — inhibition (FGFR2; enzyme activity, inhibitor; 0.3 µM): 66%
COc1ccc(COc2ccc(Cc3cnc(N)nc3N)cc2OC)cc1 — remaining signal (FGFR2; cell-free assay; 0.5 µM): 102%
CC(C)(O)[C@H]1CC[C@H](Nc2ccc3ncc(-c4cccc(C(F)(F)F)c4)n3n2)CC1 — remaining activity (FGFR2; enzyme activity, inhibitor; 1 µM): 98.3%
Cc1ccc(NC(=O)c2ccc(CN3CCN(C)CC3)cc2)cc1Nc1nc(-c2cccnc2)cs1 — remaining signal (FGFR2; cell-free assay; 0.5 µM): 100%
CCc1ccccc1C(=O)Nc1n[nH]c2c(C)c(F)c(C3C(C#N)=C(C)N(C)C(C)=C3C#N)cc12 — remaining binding (FGFR2; cell-free assay, competition with immobilised ligand; 1 µM): 83%
